Measured values published in ChEMBL document CHEMBL3244063, “Pharmacology on rat ileum of certain 2-substituted 3-(dimethylamino)-5,6-dimethoxyindenes related to 5,6-(methylenedioxy)indene calcium antagonists” (1978).
Calls of active or inactive are those of the source. The rule behind the calls is not given here.

Columns and labels:
Rattus norvegicus [1] = species on record: Rattus norvegicus; experiment: Antagonist activity at calcium channel in albino rat ileum assessed as inhibition of PGF-2alpha-induced spasmogenic action by measuring contraction of ileum at 10^-6 M preincubated for 3 mins followed by PGF-2alpha induction (reference value: 76 +/- 4%); type: tissue-based; parameters: scale not given: the % may be the effect or the level left
Rattus norvegicus [2] = species on record: Rattus norvegicus; experiment: Agonist activity at calcium channel in albino rat ileum assessed as induction of spasmogenic action by measuring contraction of ileum at 10^-3 M measured for 3 mins relative to PGF-2alpha; type: tissue-based
How it was run: (§1)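 Isolated rat ileum strips in an organ bath, with a separate strip for each compound and concentration. A control contraction to PGF2α (3 × 10⁻⁷ M bath) or acetylcholine (10⁻⁶ M bath) is recorded, and the bath is washed three times. Contraction during the 3-min test-compound incubation, before spasmogen is added, is expressed as percent of the control spasmogen response. Mean ± SEM of four experiments.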

Rattus norvegicus [3] = species on record: Rattus norvegicus; experiment: Agonist activity at calcium channel in albino rat ileum assessed as induction of spasmogenic action by measuring contraction of ileum at 10^-3 M measured for 3 mins relative to acetylcholine; type: tissue-based; how it was run: as §1
Rattus norvegicus [4] = species on record: Rattus norvegicus; experiment: Antagonist activity at calcium channel in albino rat ileum assessed as inhibition of acetylcholine-induced spasmogenic action by measuring contraction of ileum at 10^-6 acetylcholine induction (reference value: 80 +/- 5%); type: tissue-based; parameters: scale not given: the % may be the effect or the level left
Rattus norvegicus [5] = species on record: Rattus norvegicus; experiment: Agonist activity at calcium channel in albino rat ileum assessed as induction of spasmogenic action by measuring contraction of ileum at 10^-6 to 10^-5 M measured for 3 mins; type: tissue-based; how it was run: as §1
Rattus norvegicus [6] = species on record: Rattus norvegicus; experiment: Antagonist activity at calcium channel in albino rat ileum assessed as inhibition of acetylcholine-induced spasmogenic action by measuring contraction of ileum at 10^-3 acetylcholine induction (reference value: 80 +/- 5%); type: tissue-based; parameters: scale not given: the % may be the effect or the level left
Rattus norvegicus [7] = species on record: Rattus norvegicus; experiment: Antagonist activity at calcium channel in albino rat ileum assessed as inhibition of PGF-2alpha-induced spasmogenic action by measuring contraction of ileum at 10^-3 M preincubated for 3 mins followed by PGF-2alpha induction (reference value: 76 +/- 4%); type: tissue-based; parameters: scale not given: the % may be the effect or the level left
Rattus norvegicus [8] = species on record: Rattus norvegicus; experiment: Antagonist activity at calcium channel in albino rat ileum assessed as inhibition of acetylcholine-induced spasmogenic action by measuring contraction of ileum at 10^-4 acetylcholine induction (reference value: 80 +/- 5%); type: tissue-based; parameters: scale not given: the % may be the effect or the level left
Rattus norvegicus [9] = species on record: Rattus norvegicus; experiment: Antagonist activity at calcium channel in albino rat ileum assessed as inhibition of PGF-2alpha-induced spasmogenic action by measuring contraction of ileum at 10^-4 M preincubated for 3 mins followed by PGF-2alpha induction (reference value: 76 +/- 4%); type: tissue-based; parameters: scale not given: the % may be the effect or the level left
Rattus norvegicus [10] = species on record: Rattus norvegicus; experiment: Antagonist activity at calcium channel in albino rat ileum assessed as inhibition of acetylcholine-induced spasmogenic action by measuring contraction of ileum at 10^-5 acetylcholine induction (reference value: 80 +/- 5%); type: tissue-based; parameters: scale not given: the % may be the effect or the level left
Rattus norvegicus [11] = species on record: Rattus norvegicus; experiment: Agonist activity at calcium channel in albino rat ileum assessed as induction of spasmogenic action by measuring contraction of ileum at 10^-4 M measured for 3 mins relative to acetylcholine; type: tissue-based; how it was run: as §1
Rattus norvegicus [12] = species on record: Rattus norvegicus; experiment: Agonist activity at calcium channel in albino rat ileum assessed as induction of spasmogenic action by measuring contraction of ileum at 10^-4 M measured for 3 mins relative to PGF-2alpha; type: tissue-based; how it was run: as §1
Rattus norvegicus [13] = species on record: Rattus norvegicus; experiment: Antagonist activity at calcium channel in albino rat ileum assessed as inhibition of PGF-2alpha-induced spasmogenic action by measuring contraction of ileum at 10^-5 M preincubated for 3 mins followed by PGF-2alpha induction (reference value: 76 +/- 4%); type: tissue-based; parameters: scale not given: the % may be the effect or the level left
Heart = experiment: Positive inotropic activity in perfused rabbit heart assessed as increase in force of contraction at 10^-6 M relative to control; type: functional, Oryctolagus cuniculus

SMILES	Activity (Rattus norvegicus [1]) [%]	Activity (Rattus norvegicus [2]) [%]	Activity (Rattus norvegicus [3]) [%]	Activity (Rattus norvegicus [4]) [%]	Activity (Rattus norvegicus [5])	Activity (Rattus norvegicus [6]) [%]	Activity (Rattus norvegicus [7]) [%]	Activity (Rattus norvegicus [8]) [%]	Activity (Rattus norvegicus [9]) [%]	Activity (Rattus norvegicus [10]) [%]	Activity (Rattus norvegicus [11]) [%]	Activity (Rattus norvegicus [12]) [%]	Activity (Rattus norvegicus [13]) [%]	Activity (Heart) [%]
COc1cc2c(cc1OC)C(N(C)C)C(C)=C2 (stereo not drawn)	111	119	49.5	113	inactive	64	124	94.4	113	113	20.6	59.8	108	–
CCC1=Cc2cc(OC)c(OC)cc2C1N(C)C (stereo not drawn)	98.7	77.3	45.3	105	inactive	51.3	62	91.5	110	105	28.9	74.7	108	–
CCCC1=Cc2cc3c(cc2C1N(C)C)OCO3.Cl (stereo not drawn)	–	–	–	–	–	–	–	–	–	–	–	–	–	36
CCCCC1=Cc2cc(OC)c(OC)cc2C1N(C)C (stereo not drawn)	101	58.1	46.7	104	inactive	64.3	65.2	78.6	60.5	108	25.3	37.1	91.1	–
CCCC1=Cc2cc(OC)c(OC)cc2C1N(C)C (stereo not drawn)	104	61.7	43.6	104	inactive	56.7	49.1	96.6	99.7	110	42.7	80.7	99.3	–
